Source: ChEMBL document CHEMBL1135531, “Cardiovascular characterization of [1,4]thiazino[3,4-c][1,2,4]oxadiazol-1-one derivatives: selective myocardial calcium channel modulators” (J Med Chem, 2002)

Assays:
Cavia porcellus [1] = species: Cavia porcellus; test: Negative inotropic activity in isolated guinea pig left atrium.; assay type: functional, Cardiac atrium
Cavia porcellus [2] = species: Cavia porcellus; test: Percent inhibition of calcium-induced contraction on K+-depolarized guinea-pig aortic strip at 5 x 10 e-5M; assay type: functional; conditions: Aorta
Cavia porcellus [3] = species: Cavia porcellus; test: Effective drug concentration for negative inotropic activity was determined; Range is from 1.35-2.05 (10e-6 M); assay type: functional, organism-based
Outline: (§1)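 Left atria from female guinea pigs (300-400 g) in Tyrode PSS, pH 7.4, 95% O2/5% CO2, 35 °C. Driven at 1 Hz with 0.6-0.8 ms pulses at about 50% threshold voltage; isometric force recorded. Cumulative 0.1-100 µM in DMSO (≤0.3% in bath), each added at steady state. EC50 by Probit log concentration-response analysis (n = 6-8), not calculated when maximum effect <50%.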

Cavia porcellus [4] = species: Cavia porcellus; test: Negative chronotropic activity in isolated guinea pig right atrium.; assay type: functional, Cardiac atrium
Cavia porcellus [5] = species: Cavia porcellus; test: Effective drug concentration for negative inotropic activity was determined; Range is from 0.41-0.72 (10e-6 M); assay type: functional; outline: as §1
Cavia porcellus [6] = species: Cavia porcellus; test: Effective drug concentration for negative inotropic activity was determined; Range is from 0.55-0.93 (10e-6 M); assay type: functional; outline: as §1
Cavia porcellus [7] = species: Cavia porcellus; test: Effective drug concentration for negative inotropic activity was determined; Range is from 0.43-0.56 (10e-6 M); assay type: functional; outline: as §1
Cavia porcellus [8] = species: Cavia porcellus; test: Effective drug concentration for negative inotropic activity was determined; Range is from 1.03-1.45 (10e-6 M); assay type: functional; outline: as §1
Cavia porcellus [9] = species: Cavia porcellus; test: Effective drug concentration for negative inotropic activity was determined; Range is from 0.23-0.43 (10e-6 M); assay type: functional; outline: as §1
Cavia porcellus [10] = species: Cavia porcellus; test: Effective drug concentration for negative inotropic activity was determined; Range is from 1.34-2.19 (10e-6 M); assay type: functional, organism-based; outline: as §1
Cavia porcellus [11] = species: Cavia porcellus; test: Effective drug concentration for negative inotropic activity was determined; Range is from 1.02-1.98 (10e-6 M); assay type: functional; outline: as §1
Cavia porcellus [12] = species: Cavia porcellus; test: Effective drug concentration for negative inotropic activity was determined; Range is from 0.65-1.05 (10e-6 M); assay type: functional; outline: as §1
Cavia porcellus [13] = species: Cavia porcellus; test: Effective drug concentration for negative inotropic activity; Range is from 0.41-0.65 (10e-6 M); assay type: functional; outline: as §1
Cavia porcellus [14] = species: Cavia porcellus; test: Effective drug concentration for negative inotropic activity was determined; Range is from 0.18-0.30 (10e-6 M); assay type: functional; outline: as §1
Cavia porcellus [15] = species: Cavia porcellus; test: Effective drug concentration for negative inotropic activity; assay type: functional; outline: as §1
Cavia porcellus [16] = species: Cavia porcellus; test: Effective drug concentration for negative inotropic activity was determined; Range is from 2.35-3.10 (10e-6 M); assay type: functional; outline: as §1
Cavia porcellus [17] = species: Cavia porcellus; test: Effective drug concentration for negative inotropic activity was determined; Range is from 0.46-0.92 (10e-6 M); assay type: functional; outline: as §1
Cavia porcellus [18] = species: Cavia porcellus; test: Effective drug concentration for negative inotropic activity was determined; Range is from 1.35-2.23 (10e-6 M); assay type: functional, organism-based; outline: as §1
Cavia porcellus [19] = species: Cavia porcellus; test: Effective drug concentration for negative inotropic activity was determined; Range is from 3.67-4.52 (10e-6 M); assay type: functional, organism-based; outline: as §1
Cavia porcellus [20] = species: Cavia porcellus; test: Effective drug concentration for negative inotropic activity was determined; Range is from 0.61-0.85 (10e-6 M); assay type: functional; outline: as §1
Cavia porcellus [21] = species: Cavia porcellus; test: Effective drug concentration for negative inotropic activity was determined; Range is from 1.67-2.83 (10e-6 M); assay type: functional, organism-based; outline: as §1
Cavia porcellus [22] = species: Cavia porcellus; test: Effective drug concentration for negative inotropic activity was determined; Range is from 5.99-7.13 (10e-6 M); assay type: functional, organism-based; outline: as §1
Cavia porcellus [23] = species: Cavia porcellus; test: Effective drug concentration for negative inotropic activity was determined; Range is from 0.53-0.64 (10e-6 M); assay type: functional; outline: as §1
Cavia porcellus [24] = species: Cavia porcellus; test: Effective drug concentration for negative inotropic activity was determined; Range is from 0.70-0.85 (10e-6 M); assay type: functional
Cavia porcellus [25] = species: Cavia porcellus; test: Effective drug concentration (EC30) for negative chronotropic activity was determined; Range is from 0.064-0.075 (10e-6 M); assay type: functional

SMILES	Decrease (Cavia porcellus [1])	inhibition at 50 µM (Cavia porcellus [2])	Decrease (Cavia porcellus [4])	further results
CC1=CSC(O)(c2ccc([N+](=O)[O-])cc2)c2noc(=O)n21 (centres undefined)	73%	19%	16%	EC50 (Cavia porcellus [3]): 1650 nM
COc1ccc(C2(O)SC=C(C)n3c2noc3=O)cc1 (centres undefined)	76%	18%	12%	EC50 (Cavia porcellus [5]): 520 nM
CC1=CSC(O)(c2ccc(C#N)cc2)c2noc(=O)n21 (centres undefined)	76%	13%	30%	EC50 (Cavia porcellus [6]): 760 nM
COc1cccc(C2(O)SC=C(C)n3c2noc3=O)c1 (centres undefined)	86%	10%	16%	EC50 (Cavia porcellus [7]): 490 nM
CC1=CSC(O)(c2ccc(F)cc2)c2noc(=O)n21 (centres undefined)	74%	8%	10%	EC50 (Cavia porcellus [8]): 1210 nM
CC1=CSC(O)(c2ccc(Br)cc2)c2noc(=O)n21 (centres undefined)	97%	12%	18%	EC50 (Cavia porcellus [9]): 320 nM
CC1=Cn2c(noc2=O)C(O)(c2ccc(Cl)cc2)S1 (centres undefined)	71%	15%	11%	EC50 (Cavia porcellus [10]): 1720 nM
CC1=C(C)n2c(noc2=O)C(O)(c2ccc(Cl)cc2)S1 (centres undefined)	70%	28%	19%	EC50 (Cavia porcellus [11]): 1420 nM
CC1=CSC(O)(c2ccc(Cl)cc2)c2noc(=O)n21 (centres undefined)	80%	26%	18%	EC50 (Cavia porcellus [12]): 800 nM
O=c1onc2n1-c1ccccc1SC2(O)c1ccc(Cl)cc1 (centres undefined)	94%	40%	21%	EC50 (Cavia porcellus [13]): 520 nM
CC1=CSC(O)(c2ccccc2)c2noc(=O)n21 (centres undefined)	95%	4%	14%	EC50 (Cavia porcellus [14]): 230 nM
CC1=CSC(OCC(C)C)(c2ccc(Cl)cc2)c2noc(=O)n21 (centres undefined)	83%	37%	15%	EC50 (Cavia porcellus [15]): 560 nM
COC1(c2ccc(Cl)cc2)SC=C(C)n2c1noc2=O (centres undefined)	62%	14%	22%	EC50 (Cavia porcellus [15]): 1540 nM
CC1=CSC(O)(c2ccc(-c3ccccc3)cc2)c2noc(=O)n21 (centres undefined)	71%	9%	18%	EC50 (Cavia porcellus [16]): 2650 nM
CC1=CSC(O)(c2cccc(Cl)c2)c2noc(=O)n21 (centres undefined)	88%	17%	34%	EC50 (Cavia porcellus [17]): 650 nM
CC1=CSC(O)(c2cccc([N+](=O)[O-])c2)c2noc(=O)n21 (centres undefined)	68%	19%	13%	EC50 (Cavia porcellus [18]): 1760 nM
O=c1onc2n1C=CSC2(O)c1ccc(Cl)cc1 (centres undefined)	78%	10%	7%	EC50 (Cavia porcellus [19]): 4070 nM
CC1=CSC(O)(c2cccc(C)c2)c2noc(=O)n21 (centres undefined)	89%	12%	10%	EC50 (Cavia porcellus [20]): 720 nM
CC1=CSC(O)(c2cccc(C(F)(F)F)c2)c2noc(=O)n21 (centres undefined)	96%	37%	20%	EC50 (Cavia porcellus [21]): 2170 nM
O=c1onc2n1C=CSC2(O)c1ccccc1 (centres undefined)	74%	11%	14%	EC50 (Cavia porcellus [22]): 6580 nM
CC1=CSC(O)(c2ccc(C)cc2)c2noc(=O)n21 (centres undefined)	82%	5%	13%	EC50 (Cavia porcellus [23]): 570 nM
COc1ccc([C@@H]2Sc3ccccc3N(CCN(C)C)C(=O)[C@@H]2OC(C)=O)cc1 [DILTIAZEM]	78%	88%	94%	EC50 (Cavia porcellus [24]): 790 nM; EC30 (Cavia porcellus [25]): 70 nM
